Measurements from different studies.
Compare with care: the assays were run in different laboratories.

For CCc1cc(OC)c2nccc(N3CCc4c(cc(Cn5ccnc5)cc4-c4cn(C)nc4C(F)(F)F)C3=O)c2c1, the AUC(0-inf) was 225000 ng·h/mL (male CD-1 mouse, plasma; oral, 150 mg/kg).
The AUC(0-inf) of Cc1nc(-c2cnc(NC(C)C)n(C)c2=O)ccc1Oc1ccnc(-c2cnn(C)c2)c1 is reported as 80400 ng·h/mL (female mouse, plasma; oral, 7.5 mg/kg, single dose).
CC=Cc1ccc(O)c(OC)c1 has an AUC(0-inf) of 10100 ng·h/mL (mouse, plasma; intranasal, 100 mg/kg).
CC(C)(C)c1ccc(O)c(CN(Cc2cc(C(C)(C)C)ccc2O)C2CCC(NC(N)=O)CC2)c1 (stereo not drawn) gave an AUC(0-inf) of 16600 ng·h/mL (male C57BL/6 mouse, plasma; intraperitoneal, 25 mg/kg, single dose).
CCc1cc(C(=O)NC)c2nccc(N3CCc4c(cc(Cn5ccnc5)cc4-c4cn(C)nc4C(F)(F)F)C3=O)c2c1 gave an AUC(0-inf) of 122000 ng·h/mL (male CD-1 mouse, plasma; oral, 50 mg/kg).
COc1nc(-c2cc(C)c(N[C@@H](C)c3cc(F)cc(F)c3)nn2)ccc1-n1cnc(C)c1 gave an AUC(0-inf) of 2070 ng·h/mL (male CD-1 mouse, plasma; intravenous, 1 mg/kg, single dose).
c1ccc(-c2nc(N3CCC(c4ccccn4)C3)c3ccccc3n2)nc1 (stereo not drawn) has an AUC(0-inf) of 10500 ng·h/mL (female BALB/c mouse, plasma; oral, 50 mg/kg).
CN1CCN(C(=O)CN[C@@H]2C[C@H]2c2ccc(OCc3ccccc3)cc2)CC1 gave an AUC(0-inf) of 1720 ng·h/mL (mouse, plasma; intraperitoneal, 10 mg/kg).
COc1cc(OC)c2nccc(N3CCc4c(cc(Cn5ccnc5)cc4-c4cn(C)nc4C(F)(F)F)C3=O)c2c1 gave an AUC(0-inf) of 805 ng·h/mL (male CD-1 mouse, plasma; intravenous, 3 mg/kg).
COc1ccc2c(=O)cc(-c3ccccc3)oc2c1O has an AUC(0-inf) of 1.67 ng·h/mL (male CD-1 mouse, plasma; oral, 50 mg/kg).
With COc1nc(-c2cc(C)c(N[C@@H](C)c3ccc(F)cc3)nn2)ccc1-n1cnc(C)c1 the AUC(0-inf) was 4280 ng·h/mL (male CD-1 mouse, plasma; intravenous, 1 mg/kg, single dose).
For COc1ccc2nccc(N3CCc4c(cc(Cn5ccnc5)cc4-c4cn(C)nc4C(F)(F)F)C3=O)c2c1, the AUC(0-inf) was 2100 ng·h/mL (male CD-1 mouse, plasma; oral, 10 mg/kg).
Cc1noc(C)c1-c1ccc2nc(-c3cnn(CCO)c3)nc(N3CCOCC3c3ccccc3)c2c1 (stereo not drawn) gave an AUC(0-inf) of 1760 ng·h/mL (CD-1 mouse, plasma; intravenous, 2 mg/kg).
CN1C(=O)c2ccccc2[S@+]([O-])c2ccc(C(=O)NCCc3cccs3)cc21 gave an AUC(0-inf) of 1430 ng·h/mL (male C57BL/6 mouse, brain; intraperitoneal, 30 mg/kg, single dose).
With Cc1cc(Nc2ccc(S(F)(F)(F)(F)F)cc2)n2ccnc2n1 the AUC(0-inf) was 154 µM·h (male Swiss mouse, plasma; oral, 100 mg/kg, single dose).
The AUC(0-inf) of COc1cc2c(Nc3ccc(Cl)c(Cl)c3F)ncnc2cc1OC[C@@H]1C[C@@H]2CN(C)C[C@@H]2C1 is reported as 158000 ng·h/mL (FVB mouse, brain; oral, 70 mg/kg, single dose).
For CNCCN(C)c1cc(C#N)cc(CCc2cc(C)cc(N)n2)c1, the AUC(0-inf) was 182 ng·h/mL (male BALB/c mouse, plasma; oral, 10 mg/kg).
For Cc1ccc2cncc(N3CCc4c(cc(Cn5ccnc5)cc4-c4cn(C)nc4C(F)(F)F)C3=O)c2c1, the AUC(0-inf) was 3870 ng·h/mL (male CD-1 mouse, plasma; intravenous, 3 mg/kg).
The AUC(0-inf) of CC[C@H](C)[C@@H]1NC(=O)[C@@](C)(NC(=O)[C@H](CCCNC(=N)N)NC(=O)[C@H](CC(C)C)NC(=O)[C@@H](NC(=O)[C@H](CCC(N)=O)NC(=O)[C@H](CC(C)C)NC(C)=O)[C@@H](C)O)CCCC=CCCC[C@@](C)(C(=O)N[C@@H](CC(C)C)C(=O)N[C@@H](Cc2ccc3ccccc3c2)C(N)=O)NC(=O)[C@H](CCCNC(=N)N)NC(=O)[C@H](CCC(N)=O)NC1=O is reported as 233000 ng·h/mL (male BALB/c mouse, plasma; intravenous, 10 mg/kg).
For CNC(=O)c1cc(OC)cc2c(N3CCc4c(cc(Cn5ccnc5)cc4-c4cn(C)nc4C(F)(F)F)C3=O)ccnc12, the AUC(0-inf) was 145000 ng·h/mL (male CD-1 mouse, plasma; oral, 50 mg/kg).
Cc1ccc(NC(=O)c2ccc(CN3CCN(C)CC3)cc2)cc1Nc1nccc(-c2cncc(-c3oncc3C)c2)n1 gave an AUC(0-inf) of 1200 ng·h/mL (male C57BL/6 mouse, brain; oral, 100 mg/kg/day).
